# The list is not random: actives were taken first. Their share in the collection is about 0.86%.
# CCR6 antagonist: blocks CCL20-driven beta-arrestin recruitment at human CCR6; P51684; CHO-K1 CCR6 PathHunter beta-arrestin, luminescence, CCL20-stimulated; inhibition, % at 20 µM; 340,000 tested, 0.49% active; AID 493098;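 active means compounds whose inhibition of the agonist-driven luminescence signal at 20 µM reaches about 50%, limit read from the data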;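 further: cells stimulated with CCL20 at 14 nM final; plate controls were DMSO with CCL20 for no effect and DMSO without agonist for full effect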
# Target sequence (P51684 whole entry, looked up): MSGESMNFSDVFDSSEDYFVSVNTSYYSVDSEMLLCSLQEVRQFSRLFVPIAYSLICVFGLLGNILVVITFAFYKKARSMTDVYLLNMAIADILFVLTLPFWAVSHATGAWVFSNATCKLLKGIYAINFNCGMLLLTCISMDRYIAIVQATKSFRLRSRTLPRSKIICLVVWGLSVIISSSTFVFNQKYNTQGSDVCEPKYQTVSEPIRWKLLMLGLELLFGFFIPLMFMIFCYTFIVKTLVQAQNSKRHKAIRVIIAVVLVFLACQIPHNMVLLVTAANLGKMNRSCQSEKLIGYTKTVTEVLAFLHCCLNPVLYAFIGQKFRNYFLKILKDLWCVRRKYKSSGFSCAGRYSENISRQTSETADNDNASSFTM
# CXCR6 block: inhibitors of human CXCR6 receptor. O00574. CHO-K1 PathHunter CXCR6 beta-arrestin, luminescence. inhibition, % at 20 µM. 360,000 tested, 0.36% active. AID 602244; in the data active means inhibition above about 34%, passing the limit was not always enough;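 further: antagonist mode with CXCL16 agonist at 10 nM final; 0% = 10 nM CXCL16 with DMSO and 100% = unstimulated wells without agonist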
# hiPSC survival: enhancers of human iPSC single-cell survival; 360,000 tested, 0.044% active; survival enhancement, % at 20 µM; hiPSC single-cell survival, ATPlite luminescence; 100% = ROCK inhibitor wells, 0% = DMSO; AID 602274; in the data active means survival enhancement above about 18%;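 further: cells exposed to compounds for 16 hours before the ATP read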
# DAGLB inh: diacylglycerol lipase beta (human) inhibition | HEK293T DAGLB membrane lysate, EnzChek fluorogenic substrate | inhibition, % at 5.17 µM | 340,000 tested, 0.059% active | AID 504411; in the data active means inhibition above about 34%;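 further: 0% = enzyme with vehicle and 100% = wells lacking enzyme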
# APJ antagonist: blocks the human apelin receptor APJ. P35414. CHO-K1 APJ beta-arrestin complementation, luminescence. inhibition, % at 20 µM. 330,000 tested, 0.32% active. AID 2521;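 active means inhibition above about 40% at 20 µM, limit read from the data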;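 further: cells challenged with 10 nM apelin-13 agonist together with compound; plate controls were apelin-13 plus DMSO wells for no effect and DMSO wells lacking apelin-13 for full effect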
# APJ agonist: APJ receptor agonism | P35414 | CHO-K1 APJ PathHunter beta-arrestin, luminescence; 0% DMSO wells, 100% apelin | activation, % at 20 µM | 330,000 tested, 0.11% active | AID 2520;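 active means activation more than six SD over the plate average, tested at 20 µM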;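 further: 0% = DMSO alone and 100% = apelin-13 at 10 nM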
#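 Assay system: CHO-K1 cells stably expressing ProLink-tagged human APJ and arrestin–beta-gal acceptor. Compound dosing: 20 µM single point, 1% DMSO. Times: 16-18 h seeding, 90 min dark compound exposure, 60 min detection. Detection: beta-gal luminescence. Evaluation: APJ–arrestin association signal. Controls: negative DMSO alone, positive Apelin-13 at 10 nM.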
# CXCR6 confirm: CXCR6 antagonism confirmation, single concentration; shares compounds with CXCR6 block; CHO-K1 CXCR6 PathHunter beta-arrestin, luminescence; inhibition, % at 20 µM; 700 tested, 65% active;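 active means mean inhibition over four retests above 40%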;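 further: receptor stimulated with 10 nM CXCL16 agonist; beta-galactosidase fragment complementation upon beta-arrestin recruitment to receptor; plate controls were CXCL16 plus DMSO for no effect and DMSO without CXCL16 for full effect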
# Active calls of the source: *; . = no result given.
SMILES,CCR6 antagonist,CXCR6 block,hiPSC survival,DAGLB inh,APJ antagonist,APJ agonist,CXCR6 confirm
COc1ccc(-c2nc3c4ccccc4ccn3c2Cc2ccccc2)cc1OC,.,15.7,2.4,.,.,.,.
COc1ccc(C(=O)N/N=C(\C)c2ccccn2)cc1OC,74.8*,50.8*,-0.2,-2.7,75.5*,-21.2,69.4*
Nc1cc(S(=O)(=O)O)cc2ccc(S(=O)(=O)O)cc12,-1.6,-12.1,2.2,-2.1,.,.,.
C/C(=N/NC(=O)CN1CCN(S(=O)(=O)c2ccc(C)cc2)CC1)c1ccco1,7.7,-8.3,-0.5,1.4,-33.6,-2.6,.
O=C(c1nnsc1S(=O)(=O)c1ccc(Cl)cc1)N1CCOCC1,3.7,14.7,-4.7,-14.7,6.8,-1.1,.
CCC(=O)/C=C1/Sc2ccc(OC)cc2N1CCO,19.7,0.1,-0.2,1.9,2.5,-2.7,.
CC(Oc1ccccc1)C(=O)Nc1nc(-c2ccccn2)cs1 (stereo not drawn),.,37.5*,0.0,-0.3,-2.6,-5.4,64.0*
O=C(N/N=C\C=C\c1ccc([N+](=O)[O-])o1)c1cccs1,9.7,8.9,-0.4,0.0,-7.1,0.0,.
O=[N+]([O-])c1ccc(N/N=C/c2sc(N3CCOCC3)nc2-c2ccccc2)c(S(=O)(=O)Nc2ccc(Cl)cc2)c1,83.0*,51.7*,0.4,3.0,.,.,61.6*
COc1cc(S(=O)(=O)NC2CCCC2)c(OC)cc1Cl,9.4,46.2*,-1.5,-5.1,7.4,-1.5,5.0
